Among all 2,500 compounds or so, about 1,200 (48%) were called active. So high a share suggests a set chosen from earlier hits. The list shows a part of the results. Values without a mark were called inactive.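 Rule for the calls: active = mean activation above the low control average plus 3 SD, as set in the primary screen (cut at about 12% in these data); inactive = the rest.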
These compounds were tested against Troponin I, cardiac muscle (Homo sapiens) + Troponin T, cardiac muscle (Homo sapiens) + Troponin C, slow skeletal and cardiac muscles (Homo sapiens) (UniProt P19429+P45379+P63316) (assay: calcium sensitizers of cardiac thin filaments – biochemical, IANBD-TnC fluorescence, triplicate, confirmation (AID 504383;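 note: 0% = DMSO at 0.472 mM calcium and 100% = DMSO at 2.9 mM calcium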)). Details: IANBD-labeled cardiac RTF, Ca2+ sensitivity fluorescence; at 7.2 µM; active compounds read high; scaled from EC20 to saturating calcium; tested at EC20 calcium, 0.472 mM.
How it was run: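 material = labelled regulated thin filaments | probe or stimulus = Ca2+ 0.472 mM, EC20 level | dosing = single nominal compound dose of 7.2 µM | schedule = 15 min at 25 °C | signal = fluorescence intensity of labelled filaments | evaluation = fluorescence gain scaled between EC20 and EC100 calcium controls | benchmarks = low control EC20 calcium, high control EC100 calcium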

Structure (SMILES) | activation
Cc1ccc(SCC(=O)c2sc(-c3ccccc3)nc2C)cc1 | 35.4% (active)
O=C(c1ccccn1)N(Cc1cccs1)C1(C(=O)NC2CCCCC2)CCCCC1 | 1.46%
CC(Sc1nc2ncc(Cl)cc2[nH]1)C(=O)Nc1ccc(C(N)=O)cc1 (configuration not stated) | 1.26%
O=c1[nH]c2ccc(N=Cc3c(O)ccc4cc(Br)ccc34)cc2[nH]1 | 0.37%
Cc1c(C(=O)NCc2ccco2)cccc1[N+](=O)[O-] | 11.7% (active)
COc1ccc(-c2cc(C3CC3)nc(SCC(=O)c3cccs3)c2C#N)cc1 | 8.22%
C=C(C)c1cccc(C(C)(C)NC(=O)Nc2cccnc2)c1 | 15.5% (active)
NC(=O)C1CCN(C(=O)c2ccc(-c3ccccc3)cc2)CC1 | 64.1% (active)
NC(=O)CC(NC(=O)Cc1ccc(Cl)cc1)c1ccc(N2CCN(c3ccccn3)CC2)c([N+](=O)[O-])c1 (configuration not stated) | 137% (active)
CC(=O)/C(C=Nc1noc(C)c1Br)=C(\C)O | 50.2% (active)
Cc1nn(C)c(NC(=O)c2ccccc2Cl)c1Cl | 59.1% (active)
CCOC(=O)C1(Cc2cccc(OC)c2)CCN(Cc2ccon2)CC1 | 12.7% (active)
CN1CCc2c(sc3c2C(=O)NC(c2ccccn2)N3)C1 (configuration not stated) | 1.45%
CCOC(=O)c1cc(-c2ccc(F)cc2)n(CCC(=O)NC2CCN(Cc3ccccc3)CC2)c1C | 10.5%
O=C(CCSc1nnc(-c2ccco2)o1)Nc1ccccc1 | 69% (active)
Cn1nc(-c2ccccc2)c2nc3ccccc3nc21 | 8.34%
O=C(/C=C/c1cn(CC(O)CN2CCCCC2)c2ccccc12)c1cccs1 (configuration not stated) | 55.5% (active)
CN(C)c1ccc(/C=C/C(=O)c2ccc3c(c2)OCO3)cc1 | 11%
COc1ccc(C(=O)c2sc3nc(C)cc(-c4cccs4)c3c2N)cc1 | 24.7% (active)
CN(C)NC(=O)c1ccc([N+](=O)[O-])s1 | 31.3% (active)
CC(C)CCN1C(=O)c2cccc3c(N)ccc(c23)C1=O | 15.7% (active)
Cc1c(/C=N/O)c2ccccn2c1C=O | 8.72%
COc1cc(/C=C2\SC(=Nc3ccccc3)NC2=O)cc(Cl)c1O | 3.89%
CC(/C=C/c1ccc(N(C)C)cc1)=N/N=C1/NC(=O)CC(C(=O)Nc2ccc(Cl)cc2)S1 (configuration not stated) | 14.4% (active)

Structure (SMILES) | activation
CCOc1c2ccc(C(=O)NCc3ccc(C)cc3)cc2nn1CCOC | 0.03%
COC1=C/C(=C/c2c(N)n3c(nc2=O)sc2cc(S(C)(=O)=O)ccc23)C=CC1=O | 10.2%
CC(=O)Nc1ccc(S(=O)(=O)NCCC(=O)OCC(=O)c2cc(C)ccc2C)cc1 | 10.1%
Cc1ccc(O)c(C(=O)c2cc(C#N)c(=O)n(-c3nccs3)c2)c1 | 8.02%
CCSC1=NSC2=NC(=O)/C(=C\c3coc4ccccc4c3=O)C(=N)N12 | 74.7% (active)
N#C/C(=C\c1coc2ccc(O)cc2c1=O)C(=O)Nc1nc2ccccc2s1 | 12.6% (active)
O=c1[nH]c2cc(C(F)(F)F)ccc2n1-c1cc(C(F)(F)F)ccc1O | 8.69%
Cc1ccccc1-c1noc(-c2cccs2)n1 | 24.3% (active)
O=C(CNCc1cccs1)Nc1ccc(S(=O)(=O)N2CCCCC2)cc1 | 66.4% (active)
CC(=O)c1cccc(Nc2cc(C)nc3ccc(C)cc23)c1 | 25.6% (active)
Cc1ccc(C(=O)NCC(=O)OCC(=O)c2ccc(Cl)s2)cc1 | 232% (active)
COc1ccc(N2C(=O)[C@@H]3[C@H](C2=O)[C@H](C(C)=O)N2c4ccccc4C=C[C@@H]32)cc1 | 9.39%
COC(=O)C/C(O)=C(/N=Nc1cccc(C(F)(F)F)c1)C(=O)OC | 9.06%
O=C(N/N=C/c1ccccc1OC(=O)c1ccc2c(c1)OCO2)c1cccc(F)c1 | 52.1% (active)
CCCCNC(=O)COC(=O)c1c2c(nc3ccccc13)/C(=C\c1cccs1)CC2 | 6.15%
COC(=O)c1ccccc1-c1c2ccc(=N)cc-2oc2cc(N)ccc12 | 9.11%
CCn1c(CSCc2ccccc2)n[nH]c1=S | 15.7% (active)
Cc1ccc([C@@H]2C3COCC=C3C(C#N)=C(N)C2(C#N)C#N)o1 (some centres not stated) | 13.5% (active)
COc1ccc(NC(=O)CCN2CC(C)OC(C)C2)c(OC)c1 (configuration not stated) | 4.53%
O=C(CSCc1c(F)cccc1Cl)Nc1ccccc1C(=O)N1CCOCC1 | 11.5%
COCCN(CCOC)Cc1c(O)ccc2c1O/C(=C\c1ccco1)C2=O | 9.93%
CCn1nnnc1SCC(=O)N1CCCc2ccccc21 | 10.8%
C#CCOCCOCCOCCNc1nc(N2CCN(C(=O)CCCCCCCCCCNC(=O)[C@@H](CCSC)n3cc(CCO)nn3)CC2)nc(N2CCN(C(=O)CCCCCCCCCCNC(=O)[C@H](CCSC)n3cc(CCO)nn3)CC2)n1 | 3.03%
